Activity calls are given as the source filed them. The calls are words filed in the database; no cut-off is given here.
How the values were obtained:
Procathepsin L [1] = molecular target: T1, Procathepsin L (Homo sapiens, UniProt P07711); assay: Inhibition of cathepsin L (unknown origin) using fluorogenic Z-FR-MCA as substrate preincubated for 5 mins followed by substrate addition by spectrofluorimetric assay
Target sequence in this assay (P07711 whole entry): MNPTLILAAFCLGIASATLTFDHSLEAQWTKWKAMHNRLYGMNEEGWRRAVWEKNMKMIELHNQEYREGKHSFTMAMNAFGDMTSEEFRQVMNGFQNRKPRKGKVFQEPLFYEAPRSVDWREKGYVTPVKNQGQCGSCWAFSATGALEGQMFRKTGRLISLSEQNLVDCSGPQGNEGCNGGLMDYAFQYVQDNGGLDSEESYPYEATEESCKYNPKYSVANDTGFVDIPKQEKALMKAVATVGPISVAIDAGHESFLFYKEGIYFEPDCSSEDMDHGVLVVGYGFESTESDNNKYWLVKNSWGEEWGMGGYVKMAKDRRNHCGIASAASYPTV

Cathepsin K [2] = molecular target: T2, Cathepsin K (Homo sapiens, UniProt P43235); assay: Inhibition of recombinant human cathepsin K using Z-Phe-Arg-MCA as fluorogenic substrate preincubated for 5 mins followed by substrate addition and measured after 5 mins by fluorimetric analysis
T2 sequence (P43235 whole entry): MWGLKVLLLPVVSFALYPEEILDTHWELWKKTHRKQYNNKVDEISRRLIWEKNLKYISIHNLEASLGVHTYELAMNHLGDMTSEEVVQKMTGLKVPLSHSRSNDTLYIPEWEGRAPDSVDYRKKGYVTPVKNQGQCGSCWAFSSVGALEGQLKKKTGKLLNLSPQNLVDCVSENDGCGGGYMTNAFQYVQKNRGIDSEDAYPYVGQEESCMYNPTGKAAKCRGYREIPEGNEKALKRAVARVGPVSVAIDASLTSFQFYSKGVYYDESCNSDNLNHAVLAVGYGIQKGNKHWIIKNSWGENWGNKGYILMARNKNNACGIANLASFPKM
Procedure, shortened: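 Recombinant human CatK, expressed in Pichia pastoris and active-site titrated with E-64, was used at 2 nM in 0.1 M sodium acetate pH 5.5 with 2.5 mM DTT and 2.5 mM EDTA at room temperature. Enzyme and inhibitor were preincubated 5 min, then 10 μM Z-Phe-Arg-MCA was added. Fluorescence (ex 380/em 460 nm) was read for 5 min. Triplicates; % inhibition from initial rates; IC50 from ≥7 inhibitor concentrations.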

Procathepsin L [3] = molecular target: T1, Procathepsin L; assay: Inhibition of cathepsin L (unknown origin) at 25 uM using fluorogenic Z-FR-MCA as substrate preincubated for 5 mins followed by substrate addition by spectrofluorimetric assay relative to control
Target sequence in this assay (P07711 114-333 limits assumed): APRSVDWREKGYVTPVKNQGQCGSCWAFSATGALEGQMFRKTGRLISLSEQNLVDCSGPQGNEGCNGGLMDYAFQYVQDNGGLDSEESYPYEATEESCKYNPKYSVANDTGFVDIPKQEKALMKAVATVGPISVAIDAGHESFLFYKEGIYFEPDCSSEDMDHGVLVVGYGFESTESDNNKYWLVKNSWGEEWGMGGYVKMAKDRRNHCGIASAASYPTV

Cathepsin K [4] = molecular target: T2, Cathepsin K; assay: Binding affinity to recombinant human cathepsin K
[5] = molecular target: T3, Cathepsin K (Homo sapiens) (UniProt P43235); assay: Mixed type inhibition of recombinant human cathepsin K by Michaelis-Menten plot analysis
T3 sequence (whole entry): T2 sequence (P43235 whole entry)

Compound	IC50 (Procathepsin L [1]) [µM]	IC50 (Cathepsin K [2]) [µM]	inhibition (Procathepsin L [3]) [%]	Ki (Cathepsin K [4]) [µM]	inhibition [5]
CCCCNC(=O)C([C@H]1O[C@@H]1c1ccccc1Br)N(Cc1ccccc1)C(=O)c1ccccc1 (stereo partly drawn)	> 50	–	–	–	–
CCCCNC(=O)C([C@H]1O[C@@H]1c1ccccc1)N(Cc1ccccc1)C(=O)c1ccccc1 (stereo partly drawn)	–	18.5	0	–	–
CCCCCCC[C@H]1O[C@@H]1C(OC(=O)c1ccc(I)cc1)C(=O)NC(C)(C)C (stereo partly drawn)	–	2.21	–	–	–
CCCCNC(=O)C([C@H]1O[C@@H]1c1ccccc1)N(C(=O)c1ccc(I)cc1)C(C)(C)C (stereo partly drawn)	–	6.44	30	9.57	Active
CCCCCCC[C@H]1O[C@@H]1C(OC(=O)C1CCCCC1)C(=O)NC(C)(C)C (stereo partly drawn)	–	7.6	0	–	–
CCCCCCC[C@H]1O[C@@H]1C(OC(=O)c1ccc(I)cc1)C(=O)NCCCC (stereo partly drawn)	–	3.35	–	5.45	Active
CCCCNC(=O)C([C@H]1O[C@@H]1c1ccccc1[N+](=O)[O-])N(Cc1ccccc1)C(=O)c1ccccc1 (stereo partly drawn)	> 50	–	–	–	–
CCCCCCC[C@H]1O[C@@H]1C(OC(=O)c1ccc(I)cc1)C(=O)NC1CCCCC1 (stereo partly drawn)	5.36	–	–	–	–
CCCCCCC[C@H]1O[C@@H]1C(OC(=O)CCCCCBr)C(=O)NC(C)(C)C (stereo partly drawn)	–	3.81	0	–	–
CCCCNC(=O)C([C@H]1O[C@@H]1CC)N(Cc1ccccc1)C(=O)c1ccccc1 (stereo partly drawn)	–	–	0	–	–

Reference: ChEMBL document CHEMBL4622957, “Green asymmetric synthesis of epoxypeptidomimetics and evaluation as human cathepsin K inhibitors” (Bioorg Med Chem, 2020)
